GRK2 inh: compounds blocking aptamer binding on GRK2 – biochemical, human GRK2, bead flow cytometry, HTS, primary screen; Beta-adrenergic receptor kinase 1 (Homo sapiens), P25098; FAM-aptamer displacement from GRK2; inhibition of aptamer binding, % at 10 µM; 330,000 tested, 0.59% active; AID 488847, 2010;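 active = inhibition of aptamer binding above 40%, roughly 3 SD of noise, on plates passing a quality check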;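 also: median bead fluorescence of bound FAM aptamer so fluorescent compounds give negative values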
SUMO1-SIM PPI: modulators of SUMO1 protein-protein interactions, primary screen, biochemical, uHTS; 360,000 tested, 0.33% active; inhibition, % at 20 µM; Small ubiquitin-related modifier 1 (Homo sapiens), P63165; SUMO1 binding to a labelled peptide, TR-FRET, 1 h; in the data active = inhibition above about 37%
Target sequence (P63165 whole entry, looked up): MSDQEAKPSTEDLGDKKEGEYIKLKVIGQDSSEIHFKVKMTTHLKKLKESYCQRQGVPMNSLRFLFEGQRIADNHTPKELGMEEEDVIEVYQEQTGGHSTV
LMPTP inh: LMPTP phosphatase inhibitors, primary screen, biochemical, fluorescence intensity, uHTS; Low molecular weight phosphotyrosine protein phosphatase (Homo sapiens), P24666; recombinant LMPTP-A, OMFP fluorogenic substrate; inhibition, % at 20 µM; 360,000 tested, 0.22% active; AID 651560, 2012;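 active = compounds that cut the enzyme signal by at least half of the control window in the single-dose screen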;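 also: plate controls were DMSO wells with enzyme plus substrate for no effect and substrate without enzyme for full effect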
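Material: LMPTP-A; amount: 0.625 nM enzyme; doses: single 20 µM dose; times: reaction 50 min, room temperature, dark; technique: fluorescence intensity of OMFP turnover product; benchmarks: no-enzyme and uninhibited controls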
Scp1 inh: Scp-1 phosphatase inhibitors, primary screen, biochemical, colorimetric, uHTS; 340,000 tested, 0.88% active; Recombinant Scp1, phosphopeptide, malachite green phosphate absorbance; inhibition, % at 20 µM; Carboxy-terminal domain RNA polymerase II polypeptide A small phosphatase 1 (Homo …;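 active = inhibition above about 50% at 20 µM, limit read from the data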;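 also: plate controls were DMSO wells with enzyme for no effect and wells lacking enzyme for full effect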
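Test system: SCP-1 phosphatase catalytic domain, residues 76-261 | Compound dosing: One concentration, 20 µM, with 1.0% DMSO | Schedule: 45 min room-temperature reaction, 5 min colour, 30 min stabiliser | Detection: Absorbance at 630 nm | Read-out basis: % inhibition of SCP-1 phosphate liberation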
STEP block: STEP phosphatase inhibitors, primary screen, biochemical, fluorescence intensity, uHTS. Tyrosine-protein phosphatase non-receptor type 5 (Homo sapiens), P54829. recombinant STEP, OMFP fluorogenic substrate. inhibition, % at 20 µM. 360,000 tested, 0.25% active;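 active = inhibition at 20 µM, scaled per plate between control wells, above about 37%, limit read from the data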;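 also: 0% = DMSO with enzyme and substrate and 100% = substrate only without enzyme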
Target sequence (P54829 whole entry, looked up): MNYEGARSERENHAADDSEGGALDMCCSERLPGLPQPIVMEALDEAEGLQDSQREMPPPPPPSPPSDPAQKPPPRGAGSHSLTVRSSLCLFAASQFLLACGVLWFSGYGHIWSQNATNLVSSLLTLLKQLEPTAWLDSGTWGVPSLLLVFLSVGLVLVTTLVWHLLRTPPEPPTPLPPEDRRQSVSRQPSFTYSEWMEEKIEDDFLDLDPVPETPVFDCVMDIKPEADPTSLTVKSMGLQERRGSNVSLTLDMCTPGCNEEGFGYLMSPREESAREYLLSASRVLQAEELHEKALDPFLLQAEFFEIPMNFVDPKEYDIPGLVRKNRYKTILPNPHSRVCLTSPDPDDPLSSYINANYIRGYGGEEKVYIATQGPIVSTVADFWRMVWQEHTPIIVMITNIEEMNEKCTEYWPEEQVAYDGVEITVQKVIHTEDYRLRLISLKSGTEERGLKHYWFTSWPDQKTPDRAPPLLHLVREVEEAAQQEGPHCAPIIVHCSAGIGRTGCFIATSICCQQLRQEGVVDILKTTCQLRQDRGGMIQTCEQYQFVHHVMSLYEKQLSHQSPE
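material = STEP tyrosine phosphatase | reagent = fluorogenic phosphatase substrate OMFP at 25 µM final | doses = single compound dose of 20 µM, 1% DMSO final | schedule = 20 min reaction, room temperature, in the dark | measured by = fluorescence, 480/540 nm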
DNMT1 block: human DNMT1 methyltransferase inhibitors, primary screen, biochemical, molecular beacon, fluorescence, HinP1I cleavage, uHTS; 360,000 tested, 0.83% active; DNA (cytosine-5)-methyltransferase 1 (Homo sapiens), P26358; AID 588458, 2011; inhibition (reported as % activation of signal), % at 10 µM; in the data active = inhibition above about 50%
GRK2 CP1: GRK2 aptamer-displacing inhibitors, retest, confirmation, biochemical, cherry pick 1, bead flow cytometry. 2,000 tested, 4% active. aptamer displacement, % at 10 µM. shares compounds with GRK2 inh. bead-bound GRK2, FAM-aptamer displacement. AID 504451, 2011;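 active = aptamer displacement above 40%, near three times the noise of non-fluorescent compounds, on plates passing quality checks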;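 also: negative values mostly reflect intrinsic compound fluorescence rather than true enhancement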
Aptamer quench SP: quenches fluorescent RNA aptamer, GRK2 hit artifact | fluorescence response (% of DMSO), % at 10 µM | Carboxyfluorescein RNA aptamer on beads, flow cytometry quenching; stronger effect = lower value | 2,000 tested, under 10 active | shares compounds with GRK2 inh;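 active = compounds that quench the bead-bound fluorescent RNA probe, cutting fluorescence to under half of the solvent control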;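 also: counterscreen run without GRK2 so only probe quenching by compound is measured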
GRK2 confirm 2: GRK2 aptamer-displacing inhibitors, hit retest, confirmation, biochemical, cherry pick 2, bead flow cytometry; shares compounds with GRK2 inh; bead-bound GRK2, FAM-aptamer displacement; inhibition of aptamer binding, % at 10 µM; 360 tested, under 10 active;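 active = inhibition of aptamer binding above 40%, about triple the noise seen with nonglowing compounds, on plates passing quality control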;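 also: negative values mostly come from compounds that fluoresce themselves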
FAM quench SP: counter-screen for GRK2 binding hits: quenchers of fluorescent RNA aptamer; shares compounds with GRK2 inh; carboxyfluorescein RNA aptamer beads, flow cytometry quenching; stronger effect = lower value; fluorescence response vs DMSO, % at 10 µM; 360 tested, under 10 active;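 active = response vs DMSO under 50%, meaning signal dropped by over half, treated as fluorescence quencher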;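 also: labelled aptamer on streptavidin beads without GRK2 as a quench counter-screen; 100% = bead fluorescence of DMSO wells and lower means quenching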
* hit, by the source's call; . = no result shown. In the library only some 2.1% were active in any assay of this set; here they are far more common.

SMILES	GRK2 inh	SUMO1-SIM PPI	LMPTP inh	Scp1 inh	STEP block	DNMT1 block	GRK2 CP1	Aptamer quench SP	others
CCN(CC)C(=O)Cn1cnc2sc(C(=O)N3CCN(Cc4ccc5c(c4)OCO5)CC3)c(C)c2c1=O	5	3	-1	1	0	0	.	.
CC(/C=C1\SC(=S)N(CCC(=O)Nc2ccccc2O)C1=O)=C\c1ccccc1	1	0	2	-13	-2	-3	.	.
O=C(Nc1cccc(S(=O)(=O)NC2=NCCC2)c1)C1CC(=O)N(c2ccc3c(c2)OCCO3)C1 (stereo not given)	1	1	0	24	-2	9	2	97
COc1cccc(NC(=O)C(OC(=O)c2ccccc2NS(=O)(=O)c2cccs2)c2ccccc2)c1 (stereo not given)	100*	1	2	-9	-3	-8	-1	100
COc1ccccc1P(=O)(c1ccccc1)c1ccccc1	0	5	-1	-4	-2	1	.	.
CC(=O)c1ccc(OC2(C)CCN(Cc3ccc4ccccc4c3)C2)cc1 (stereo not given)	.	-7	-1	.	-3	-2	.	.
Cc1ccc2[nH]c3nc(N/N=C/c4cccc(O)c4)nnc3c2c1	0	10	0	11	1	40	.	.
O=C(CCS(=O)(=O)c1ccccc1)Nc1nnc(C(F)(F)F)s1	25	10	-1	21	6	16	9	102
Nc1cccn2c(-c3ccc(Cl)cc3)cnc12	19	3	13	1	13	-15	-1	99
COc1ccc(NS(=O)(=O)c2cc3c4c(c2)CCN4C(=O)CC3)c(OC)c1	.	0	0	-1	2	0	.	.
O=C(Cn1nc(-c2ccccc2)oc1=O)OCC(=O)c1ccc(F)c(F)c1	4	-1	-1	-6	0	2	.	.
O=C(O)C1CC(c2ccccc2F)=NO1 (stereo not given)	6	5	-2	11	2	18	.	.	GRK2 confirm 2=-25;FAM quench SP=102
Cc1csc(CNc2ncnc3ccc(-c4ccoc4)cc23)c1	49*	-5	2	2	0	-4	-2	100
COc1ccc(C(=O)NC(Cn2ccnc2)C(C)(C)C)cc1OC1CCN(C(C)C)CC1 (stereo not given)	80*	2	0	-2	-2	2	.	.	GRK2 confirm 2=-3;FAM quench SP=102
Cc1cc2cc(CNC(=O)c3ccc(Br)o3)ccc2n1C	73*	-11	2	-6	1	19	8	80
O=C(C[n+]1cc(Br)cc2ccccc21)c1ccccc1	45*	-31	1	-4	-2	-5	3	105
COc1ccc(NC(=O)C2CCC(CNc3c(N4CCOCC4)c(=O)c3=O)CC2)cc1Cl (stereo not given)	2	2	-1	-4	0	2	.	.
C[C@H](OC(=O)NCc1ccc(C(F)(F)F)cc1)[C@@H]1O[C@@]2(C)CCC[C@@H]1O2	0	-1	0	-6	-2	5	.	.
COc1ccc(NC(=O)CCS(=O)(=O)c2cccc3nonc23)c(OC)c1	1	-26	0	8	2	-1	.	.	GRK2 confirm 2=-6;FAM quench SP=100
O=C1CC(C(=O)N2CCc3ccccc32)CN1c1cccc(C(F)(F)F)c1 (stereo not given)	1	2	0	-6	1	4	.	.
N#Cc1c(NC(=O)/C=C/c2ccco2)sc2c1CCCC2	0	-4	1	6	1	7	.	.
CCCCn1nnnc1C1(C)CCC(=O)N1CCOC (stereo not given)	.	0	0	.	.	.	.	.
Cc1cccnc1NC(=O)CCNC(=O)c1ccccc1Cl	44*	-7	-9	-2	-3	4	.	.	GRK2 confirm 2=12;FAM quench SP=102
COc1ccc(/C=C/C(=O)N2CCN(c3ccccn3)CC2)cc1OC	53*	-12	1	-6	2	-1	0	100
COc1cc(CC(=O)OCC(=O)NC2CCCCCC2)cc(OC)c1OC	0	4	-2	3	-3	-2	.	.
SMILES	GRK2 inh	SUMO1-SIM PPI	LMPTP inh	Scp1 inh	STEP block	DNMT1 block	GRK2 CP1	Aptamer quench SP	others
COc1ccc(-c2cc3cc4c(cc3cn2)OCO4)cc1	41*	-9	0	-2	0	2	.	.	GRK2 confirm 2=10;FAM quench SP=112
Cc1ccc(CSC2=NCCN2C(=O)c2ccc(S(=O)(=O)N(C)C)cc2)cc1	1	-5	0	-4	1	2	.	.
COc1ccc(NS(=O)(=O)c2cc3c4c(c2)C(C)C(=O)N4CCC3)cc1 (stereo not given)	2	2	0	-7	-1	-2	.	.
Cc1ccc(S(=O)(=O)N[C@@H](Cc2ccccc2)C(=O)N2CCC[C@@H]2C(=O)O)cc1	0	-4	0	-3	0	1	.	.
COCCOC(=O)C1=C(C)N=C2SCCC(=O)N2C1c1cccs1 (stereo not given)	81*	-6	0	-2	1	-1	-1	96
CCCS(=O)(=O)NC(=O)C1(C)CCN(C(=O)c2cc(-c3cccs3)oc2C)C1 (stereo not given)	.	-4	-2	.	-3	0	.	.
CCOC(=O)c1n[nH]c2ccccc12	1	-1	-1	-4	5	4	.	.
CC1(c2ccccc2)C(C#N)C(=O)NC(=O)C1C#N (stereo not given)	.	-3	0	1	0	-1	.	.
CN1CCN(S(=O)(=O)c2ccc(NC(=O)C(C)(C)C)cc2)CC1	81*	2	-1	-6	0	0	-4	98
COc1cccc(NC(=O)CN(C)C(=O)c2ccccn2)c1	0	2	-1	-2	-1	1	.	.

Screening data as filed in PubChem.
